Rows were chosen to be rich in hits. Some 0.99% of all compounds tested hit in one or more screens of this group.
Ins promoter up = MIN6 insulin promoter up-regulation. z-score at 5 µM. MIN6 insulin promoter-GFP reporter, high-content imaging; active compounds read high. 0.3% of 190,000 active;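 active means z-score above 3 at 5 µM with at least 500 cells counted in the well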
ABCG2 inh = inhibitors of human ABCG2 transporter, ABCB1 counter-screen; Q9UNQ0; IgMXP3 cells, JC-1 efflux, flow cytometry; inhibition, % at 6.6 µM; 0.1% of 190,000 active; AID 1325;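 active means inhibition above 80%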;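 further: 0% = DMSO and 100% = nicardipine control wells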
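Test system: IgMXP3 cells (ABCG2) mixed with DDAO far-red-labelled CCRF-Adr cells (ABCB1). Reagent: JC-1 transporter substrate. Compound dosing: single test compound dose, 6.6 µM final. Times: 10 min compound exposure, 25 °C. Detection: flow cytometry of retained JC-1 fluorescence. Read-out basis: efflux inhibition in percent versus controls. Controls: nicardipine and DMSO wells.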
DDE Tn6 FP inh = disrupts Tn6 cyclic peptide binding to fibrin D-Dimer-E complex; P02675; Fibrin DD(E) TRITC-Tn6 fluorescence polarization displacement; inhibition, % at 8.3 µM; 0.21% of 370,000 active; AID 720509;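 active means inhibition above a per-campaign cutoff: mean of compounds within control limits plus 3 SD, cut at about 15% in these data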;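 further: 0% = median of all compound wells on the plate and 100% = blocking peptide control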
ABCB1 block = inhibitors of human ABCB1 transporter, ABCG2 counter-screen; 0.067% of 190,000 active; CCRF-Adr cells, JC-1 efflux, flow cytometry; P08183; AID 1326; inhibition, % at 6.6 µM; in the data active means inhibition above about 40%;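 further: 0% = vehicle and 100% = reference inhibitor; higher value means more JC-1 retained so stronger ABCB1 efflux block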
DDE Tn7 FP inh = DD(E)-Tn7 binding inhibition, primary FP screen | FP displacement of FITC-Tn7 peptide from fibrin DD(E); 0% = median of compound wells per plate | 0.13% of 370,000 active | AID 720508 | inhibition, % at 8.3 µM;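 active means inhibition above the mean of compounds falling within the control limits plus 3 SD of them, cut at about 14% in these data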;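 further: 0% = plate median of compound wells and 100% = 10 µM Aha-Tn7 peptide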
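System: human fibrin DD(E); quantity: Fibrin-DD(E) at 2 µM final; also added: fluorescent Tn7 probe at 0.1 µM; compound dosing: single nominal test concentration of 8.3 µM per compound; schedule: 10 min preincubation, 3 h with tracer, room temperature; detection: fluorescence polarization of the labelled Tn7 tracer; repeats: one replicate per compound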
GRK2 aptamer HTS = inhibitors of human GRK2 displacing RNA aptamer; P25098; bead flow cytometry, FAM-aptamer displacement from GRK2; inhibition of aptamer binding, % at 10 µM; 0.59% of 330,000 active; AID 488847;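 active means inhibition of aptamer binding above 40%, roughly 3 SD of noise, on plates passing a quality check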;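 further: median bead fluorescence of bound FAM aptamer so fluorescent compounds give negative values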
Target sequence (P25098 whole entry, looked up): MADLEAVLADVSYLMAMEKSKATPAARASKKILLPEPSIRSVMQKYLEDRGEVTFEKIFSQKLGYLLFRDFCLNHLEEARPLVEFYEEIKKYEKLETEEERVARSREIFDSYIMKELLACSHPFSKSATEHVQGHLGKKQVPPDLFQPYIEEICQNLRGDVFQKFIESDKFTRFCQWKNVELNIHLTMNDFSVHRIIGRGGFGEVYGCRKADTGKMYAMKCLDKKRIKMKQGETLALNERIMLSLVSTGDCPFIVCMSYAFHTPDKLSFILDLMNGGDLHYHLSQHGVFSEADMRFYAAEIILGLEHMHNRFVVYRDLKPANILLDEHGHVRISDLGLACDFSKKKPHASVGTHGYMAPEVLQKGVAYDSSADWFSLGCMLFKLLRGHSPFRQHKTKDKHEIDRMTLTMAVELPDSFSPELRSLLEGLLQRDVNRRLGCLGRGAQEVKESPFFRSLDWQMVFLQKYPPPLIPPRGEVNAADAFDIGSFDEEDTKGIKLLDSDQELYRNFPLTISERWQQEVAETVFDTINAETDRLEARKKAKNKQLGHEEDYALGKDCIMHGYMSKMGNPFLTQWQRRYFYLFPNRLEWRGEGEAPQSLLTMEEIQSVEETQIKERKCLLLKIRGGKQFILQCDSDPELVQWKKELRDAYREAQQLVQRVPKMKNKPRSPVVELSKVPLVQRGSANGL
Tn6 DDE ctr = counter-screen for inhibitors of Tn6 peptide binding to fibrin DD(E); shares compounds with DDE Tn6 FP inh; AID 720621; TRITC-Tn6 fluorescence polarization displacement; 0% = median of compound wells, not DMSO; 2% of 680 active; inhibition, % at 8.3 µM;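 active means inhibition above the mean of test compounds lying between the control limits plus 3 SD of those, cut at about 14% in these data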;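 further: 0% = median of compound wells and 100% = wells with Aha-Tn7 blocking peptide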
DDE Tn6 confirm = DD(E)-Tn6 binding inhibition, FP confirmation | shares compounds with DDE Tn6 FP inh | FP displacement of TRITC-Tn6 peptide from DD(E); 0% = per-plate median of test wells | inhibition, % at 8.3 µM | 10% of 680 active | AID 720631;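 active means inhibition above the mean of compounds lying within the control limits plus 3 SD, cut at about 16% in these data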;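 further: 100% = high control wells holding a competing inhibitor peptide at 10 µM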
The depositor's hits bear a star; ? = inconclusive; . = no result shown; + = active, no number.

SMILES	Ins promoter up	ABCG2 inh	DDE Tn6 FP inh	ABCB1 block	DDE Tn7 FP inh	GRK2 aptamer HTS	Tn6 DDE ctr	DDE Tn6 confirm
NC(N)=NS(=O)(=O)c1ccc(NC(=S)NC(=O)/C=C/c2cccs2)cc1	-0.15	-7.1	51.5*	-0.6	7.4	0.0	-7.6	-8.2
Cc1cc(-c2cc(NC(=O)Cc3c(C)[nH]c4ccccc34)ccc2Nc2cccnc2)ccc1F	.	.	3.7	.	5.7	.	.	.
Cc1ccc(S(=O)(=O)N2CCN(C(=O)/C=C/c3ccco3)CC2)cc1	0.66	5.2	-4.0	1.9	4.6	20.0	.	.
O=C(CN(Cc1ccco1)S(=O)(=O)c1ccccc1)N/N=C/c1cccc(O)c1	0.36	15.9	15.5*	-0.3	5.1	2.0	-5.2	-9.4
COc1cccc(NC(=O)NCCC2=CCCCC2)c1	-0.07	11.4	1.1	0.6	-3.8	5.0	.	.
O=C(NCc1ccccc1)OCCCN1C(=O)CCC12CCCCC2	.	.	6.6	.	0.8	.	.	.
O=c1[nH]nc(CNc2ccc(O)cc2)c2ccccc12	-0.62	0.1	15.7*	0.1	0.4	4.0	-6.7	-2.6
CNC(=O)C[C@@H]1CC[C@@H]2[C@H](COc3ccc(NC(=O)c4cccc(F)c4)cc3C(=O)N2C)O1	.	.	1.4	.	7.8	.	.	.
N#CCC[C@H]1CC[C@]2(CCCN(C(=O)C3CCCCC3)C2)O1	.	.	8.1	.	2.2	.	.	.
O=c1ccc2[n+]([O-])c3ccc(O)cc3oc-2c1	-0.33	.	+	.	1.8	.	2.0	93.2*
CCN1CCN(Cc2ccc(NC(=O)c3ccc(C)c(NC(=O)c4c[nH]c5cc(C(F)(F)F)ccc5c4=O)c3)cc2C(F)(F)F)CC1	?	.	12.2	.	5.9	.	.	.
COc1ccc(C)cc1S(=O)(=O)N1CCN(c2ccccc2)CC1	.	.	16.4*	.	3.4	1.0	1.6	2.2
O=C(O)CCN(Cc1ccccc1)S(=O)(=O)c1ccc(Cl)cc1F	-0.31	2.5	15.6*	0.1	4.1	0.0	-0.8	-3.8
O=C(C1CCCCC1)N1CCN(c2ccccc2F)CC1	0.08	19.5	41.7*	1.2	6.4	3.0	5.2	4.0
COc1ccccc1C(=O)COC(=O)C(NC(=O)Cc1ccccc1)C(C)C (centres undefined)	.	.	+	.	1.5	0.0	-4.5	-14.9
COC(=O)[C@]12CCCCC=C1N(Cc1ccco1)C(=O)[C@H](CC(=O)N1CCC(c3ccccc3)CC1)C2	.	.	0.5	.	-8.4	.	.	.
O=C(Nc1ccc(F)c(Cl)c1)C1Cc2c(-c3ccco3)ccnc2O1 (centres undefined)	.	.	-8.7	.	1.3	.	.	.
COCc1[nH]nc2c1C(c1ccc(F)cc1)N(Cc1ccccc1)C2=O (centres undefined)	.	.	-8.2	.	10.7	.	.	.
CN(C)C(=O)c1cccc(-c2cnc3c(NC=O)cc(-c4ccccc4N(C)C)cn23)c1	.	.	30.6*	.	-8.2	.	2.6	-5.1
CC(=O)c1cccc(NC(=O)COC(=O)c2n[nH]c3ccccc23)c1	-0.47	4.9	15.7*	0.5	-3.3	0.0	6.3	-3.6
Cc1cccc(NS(=O)(=O)c2ccc3[nH]c(=O)cc(C(=O)OC(C)C(=O)Nc4ccc([N+](=O)[O-])cc4)c3c2)c1 (centres undefined)	-0.5	-2.4	49.6*	-0.8	-3.7	2.0	7.7	-2.9
O=C(Nc1ccc(NC(=O)c2cccc([N+](=O)[O-])c2)cc1)c1cccc([N+](=O)[O-])c1	.	.	-1.3	.	8.7	0.0	.	.
COC(=O)[C@]12C[C@H](CC(=O)N3CCCC3)C(=O)N(Cc3ccc(Cl)cc3Cl)C1=C[C@H](C(C)(C)C)O[C@@H]2C	.	.	1.1	.	0.5	.	.	.
Cc1cccc(NC(=S)NCc2ccc3c(c2)cc(C)n3C)c1C	2.14	0.8	23.2*	0.0	-4.5	1.0	4.5	-0.8
Cn1c(=O)cc(OCC(=O)N2CCN(c3ccccc3Cl)CC2)c2ccccc21	.	.	-0.5	.	3.4	.	.	.
SMILES	Ins promoter up	ABCG2 inh	DDE Tn6 FP inh	ABCB1 block	DDE Tn7 FP inh	GRK2 aptamer HTS	Tn6 DDE ctr	DDE Tn6 confirm
CCCCNC(=O)C[C@H]1C[C@@]2(C(=O)OC)C(=C[C@H](C3CCCC3)O[C@@H]2C)N(Cc2ccco2)C1=O	.	.	-2.8	.	-4.8	.	.	.
COc1cc(C(C2=C(O)CC(C)(C)CC2=O)C2C(=O)CC(C)(C)CC2=O)cc(OC)c1OC (centres undefined)	-0.06	-1.0	-6.1	-0.4	-3.2	1.0	.	.
CCN1C(=O)CC(N2CCN(CC(=O)NC(C)C)CC2)C1=O (centres undefined)	.	2.3	15.5*	0.7	-2.0	0.0	0.8	-2.0
COc1ccc(CC(=O)OCc2csc(CC(=O)Nc3ccc(C)cc3)n2)cc1	.	.	1.1	.	-9.4	0.0	.	.
Cc1csc(SCC(=O)NCc2cccc(Cl)c2)n1	0.11	-0.5	16.6*	-0.5	1.2	2.0	0.7	1.2
Cc1ccc(C2NC(=O)c3c(sc4c3CCN(C)C4)N2)s1 (centres undefined)	-0.29	1.3	17.9*	0.1	-3.3	5.0	10.5	5.5
Cc1ccc(NC(=O)Cc2nc(CCl)cs2)cc1	0.47	12.0	15.4*	0.1	4.4	4.0	3.4	1.3
CCN(CC)c1ccc(N=C2C=CC(=O)C=C2NC(C)=O)cc1	.	.	20.0*	.	-5.0	.	4.2	54.2*
CCOc1ccc(C(=O)Nc2cc(-c3nc4ccccc4[nH]3)ccc2Cl)cc1[N+](=O)[O-]	-0.33	-3.4	25.5*	0.3	4.2	1.0	-2.1	-9.5
CCOC(=O)c1c(C)[nH]c(O)c1C=Nc1ccc(Cl)cc1	.	1.1	31.8*	0.0	-3.6	0.0	1.8	-2.6
NC1=Nc2cccc3cccc1c23	-0.02	-4.7	37.9*	-1.4	1.8	7.0	7.9	45.8*
O=C(COC(=O)c1cc(-c2cccc3ccccc23)nc2ccccc12)NC1CCS(=O)(=O)C1 (centres undefined)	0.44	14.7	29.8*	1.9	-4.7	4.0	5.6	19.7*
CN(Cc1ccccc1F)C(=O)C1CCC(CNS(=O)(=O)c2cccc3cccnc23)CC1 (centres undefined)	.	.	6.6	.	5.0	.	.	.
O=C(Nc1cccc(-c2ccc(N3CCOCC3)nn2)c1)c1cccc(Cl)c1	.	.	2.4	.	-1.8	.	.	.
CC(C)N(C(=O)[C@H]1C[C@H](CC(=O)NC(C)(C)C)C(=O)N2CCc3c([nH]c4cc(-c5ccco5)ccc34)[C@]12C)C(C)C	.	.	3.0	.	7.0	2.0	.	.
COc1ccc(CC(=O)OCC(=O)N2CCCC(C)C2)cc1 (centres undefined)	.	.	15.2*	.	-1.7	0.0	-4.0	-7.7
Cc1ccc(Nc2c(F)cccc2Cl)c(CC(=O)O)c1	.	.	3.5	.	3.0	.	.	.
C(=N\NC1=Nc2cccc3cccc1c23)/c1ccccc1	0.59	-6.3	-9.4	-0.3	6.8	0.0	.	.
CCCCC1CC(CSc2ncn[nH]2)OC1=O (centres undefined)	-0.61	3.1	72.0*	0.8	6.2	0.0	-1.5	-6.5
